Results collected from several papers.
Protocols differ between the studies behind these lines.
Sample: plasma

| Compound | assay | test system | conditions | quantity | result |
| --- | --- | --- | --- | --- | --- |
| Oc1c(Br)cc(Cl)c2cccnc12 |  | Sprague-Dawley rat | intravenous, 2 mg/kg | MRT | 12.5 h |
| C#Cc1cccc(Nc2ncnc3cc(OCCOC)c(OCCOC)cc23)c1 |  | male Sprague-Dawley rat | oral, 12 mg/kg, single dose | MRT(0-inf) | 5.1 h |
| CNCc1cc(-c2ccccc2F)n(S(=O)(=O)c2cccnc2)c1 |  | Sprague-Dawley rat | oral, 10 mg/kg | MRT(0-t) | 2.43 h |
| O=C(O)/C=C/c1ccc(O)c(O)c1 | HPLC | Wistar rat | oral | MRT | 0.69 h |
| Cc1nc(Nc2ncc(C(=O)Nc3c(C)cccc3Cl)s2)cc(N2CCN(CCO)CC2)n1 |  | female Sprague-Dawley rat | intravenous, 5 mg/kg | MRT | 3.78 h |
| CCc1nc(C(N)=O)c(Nc2ccc(N3CCC(N4CCN(C)CC4)CC3)c(OC)c2)nc1NC1CCOCC1 |  | male Sprague-Dawley rat | oral, 10 mg/kg | MRT(0-inf) | 21.8 h |
| O=C(Nc1cc(F)c(F)c(F)c1)c1ccc(F)c(S(=O)(=O)NCc2cccc(B(O)O)c2)c1 |  | male Sprague-Dawley rat | intravenous, 2 mg/kg | MRT(0-t) | 0.73 h |
| CCc1cc(OC)c2nccc(N3CCc4c(cc(Cn5ccnc5)cc4-c4cn(C)nc4C(F)(F)F)C3=O)c2c1 |  | male Sprague-Dawley rat | oral, 50 mg/kg | MRT(0-inf) | 2.7 h |
| CCOC(=O)[C@@]12C[C@@H]1[C@@H](n1ccc3c(NC)nc(C#Cc4ccc(Cl)s4)nc31)[C@H](O)[C@@H]2O |  | male Sprague-Dawley rat | intravenous, 0.5 mg/kg | MRT(0-t) | 1.29 h |
| COc1nc(-c2cc(C)c(N[C@@H](C)c3cc(F)cc(F)c3)nn2)ccc1-n1cnc(C)c1 |  | male Sprague-Dawley rat | intravenous, 1 mg/kg, single dose | MRT(0-t) | 3.28 h |
| CCc1cc(C(=O)NC)c2nccc(N3CCc4c(cc(Cn5ccnc5)cc4-c4cn(C)nc4C(F)(F)F)C3=O)c2c1 |  | male Sprague-Dawley rat | oral, 100 mg/kg, single dose | MRT(0-inf) | 3.8 h |
| N#Cc1ccc(Nc2nc(N)cc(Oc3c(F)cc(-c4ccc(C#N)cc4)cc3F)n2)cc1 |  | Sprague-Dawley rat | intravenous, 1 mg/kg | MRT(0-inf) | 1.56 h |
